# Assay results reported in ChEMBL document CHEMBL1123415, “Benzo[a]carbazole derivatives. Synthesis, estrogen receptor binding affinities, and mammary tumor inhibiting activity” (1986).
# How the values were obtained:
# [1] = molecular target: T1, Estrogen receptor (Mus musculus) (UniProt O08537+P19785); test: Uterotrophic activity in mice as uterus dry weight (mg)/body weight (g) *100 at 0.2 ug; type: functional, tissue-based
# In short: (§1)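 Immature 19-day-old female NMRI mice, 10 per group. Compound in olive oil injected sc on 3 consecutive days, dose per animal; vehicle-only controls, estrone as reference. Killed 24 h after last injection. Uteri fixed in Bouin solution, dried at 100 °C for 24 h. Value = uterine dry weight (mg)/body weight (g) ×100, mean of 10 animals ± SD.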
# [2] = molecular target: T1, Estrogen receptor (Mus musculus); test: Uterotrophic activity in mice as uterus dry weight (mg)/body weight (g) *100 at 1 ug; type: functional, tissue-based; in short: as §1
# [3] = molecular target: T1, Estrogen receptor (Mus musculus); test: Uterotrophic activity in mice as uterus dry weight (mg)/body weight (g) *100 at 25 ug; type: functional, tissue-based; in short: as §1
# [4] = molecular target: T1, Estrogen receptor (Mus musculus); test: Uterotrophic activity in mice as uterus dry weight (mg)/body weight (g) *100 at 5 ug; type: functional, tissue-based; in short: as §1
# [5] = molecular target: Estrogen receptor (Bos taurus) (UniProt Q9XSB5+P49884); test: Evaluated for relative binding affinity (RBA) for calf uterine estrogen receptor; type: protein assay
# In short: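 Calf uterine cytosol (105000g supernatant; final protein 3 mg/mL) in Tris-EDTA-azide buffer pH 7.5. Incubated with 5 nM [³H]estradiol and competitor (10⁻⁹–10⁻⁴ M) for 18 h at 4 °C. Free ligand removed with dextran-coated charcoal, bound counted by scintillation. Nonspecific binding measured with 5 μM estradiol. RBA = estradiol/competitor molar ratio at 50% displacement ×100.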
# MCF7 [6] = test: Inhibition of [3H]thymidine incorporation into hormone sensitive MCF-7 human breast cancer cells at 10e-5 M; type: functional
# In short: (§2)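 MCF-7 cells kept two weeks in medium with 5% charcoal-treated calf serum, 37 °C, 5% CO₂. About 2×10⁴ cells per well; compound added next day in 0.1% ethanol, ethanol-only controls, medium changed on day 4. Cells counted on day 7 by Coulter counter; [³H]thymidine 1 μCi/well for 2 h. Mean of six dishes.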
# MCF7 [7] = test: Inhibition of [3H]thymidine incorporation into hormone sensitive MCF-7 human breast cancer cells at 10e-6 M; type: functional; in short: as §2
# MCF7 [8] = test: Reduction of cell number of hormone sensitive MCF-7 human breast cancer cells at 10e-5 M
# MCF7 [9] = test: Reduction of cell number of hormone sensitive MCF-7 human breast cancer cells at 10e-6 M
# T1 sequence (O08537 whole entry, looked up): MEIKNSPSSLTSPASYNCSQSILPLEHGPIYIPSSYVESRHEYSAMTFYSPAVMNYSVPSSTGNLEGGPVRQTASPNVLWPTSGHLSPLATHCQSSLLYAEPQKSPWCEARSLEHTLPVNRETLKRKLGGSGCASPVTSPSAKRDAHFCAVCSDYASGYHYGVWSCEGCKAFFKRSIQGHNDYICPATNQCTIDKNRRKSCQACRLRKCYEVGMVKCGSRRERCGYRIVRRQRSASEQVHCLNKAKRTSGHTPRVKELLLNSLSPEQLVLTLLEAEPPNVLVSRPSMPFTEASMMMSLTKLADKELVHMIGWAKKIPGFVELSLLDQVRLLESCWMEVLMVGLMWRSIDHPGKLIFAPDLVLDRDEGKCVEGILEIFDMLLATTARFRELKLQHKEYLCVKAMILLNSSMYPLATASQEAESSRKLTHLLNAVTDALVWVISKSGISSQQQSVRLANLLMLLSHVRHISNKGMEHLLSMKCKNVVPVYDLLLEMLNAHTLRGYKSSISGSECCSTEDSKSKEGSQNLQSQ
# T1 sequence (P19785 whole entry, looked up): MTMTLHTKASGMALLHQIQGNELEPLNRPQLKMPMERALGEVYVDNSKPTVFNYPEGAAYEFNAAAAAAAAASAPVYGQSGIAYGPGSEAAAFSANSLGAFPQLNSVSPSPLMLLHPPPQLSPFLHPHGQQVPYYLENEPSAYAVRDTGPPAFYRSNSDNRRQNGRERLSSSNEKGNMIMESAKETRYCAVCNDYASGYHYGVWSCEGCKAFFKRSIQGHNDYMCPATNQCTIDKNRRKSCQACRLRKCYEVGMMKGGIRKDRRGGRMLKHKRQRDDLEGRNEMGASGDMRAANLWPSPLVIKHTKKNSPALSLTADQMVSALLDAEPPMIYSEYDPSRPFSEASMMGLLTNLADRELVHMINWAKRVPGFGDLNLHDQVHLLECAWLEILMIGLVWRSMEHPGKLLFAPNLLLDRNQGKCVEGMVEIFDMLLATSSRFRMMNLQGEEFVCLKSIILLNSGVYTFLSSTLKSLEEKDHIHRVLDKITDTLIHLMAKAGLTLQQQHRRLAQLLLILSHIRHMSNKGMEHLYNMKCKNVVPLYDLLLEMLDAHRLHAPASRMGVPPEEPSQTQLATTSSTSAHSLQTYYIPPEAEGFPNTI
Structure (SMILES),relative binding affinity (RBA) [5],also measured
CCn1c2c(c3ccc(OC(C)=O)cc31)CCc1cc(OC(C)=O)ccc1-2,–,Activity [1]: 20.3; Activity [2]: 29.3; Activity [3]: 43.9; Activity [4]: 45.8
Cn1c2c(c3ccc(O)cc31)CCc1cc(O)ccc1-2,9.6,–
CCn1c2c(c3cc(O)ccc31)CCc1c(O)cccc1-2,1.9,–
CCn1c2cc(O)ccc2c2ccc3ccc(O)cc3c21,3.6,–
CCn1c2ccc(O)cc2c2ccc3c(O)cccc3c21,0.1,–
CCn1c2cc(O)ccc2c2ccc3cc(O)ccc3c21,20,–
CCn1c2ccccc2c2ccc3cc(O)ccc3c21,0.33,–
Cn1c2cc(O)ccc2c2ccc3cc(O)ccc3c21,9.5,–
CCn1c2ccc(O)cc2c2ccc3ccccc3c21,< 0.01,–
CCCCn1c2cc(O)ccc2c2ccc3cc(O)ccc3c21,2.3,–
CCn1c2cc(O)ccc2c2ccc3ccccc3c21,0.01,–
CCn1c2cc(O)ccc2c2ccc3c(O)cccc3c21,0.65,–
CCCn1c2cc(O)ccc2c2ccc3cc(O)ccc3c21,13,–
CCn1c2ccc(O)cc2c2ccc3cc(O)ccc3c21,6.5,Activity (MCF7 [6]): 1040; Activity (MCF7 [7]): 26460; cell number (MCF7 [8]): 5200; cell number (MCF7 [9]): 24100
CCn1c2c(c3cc(O)ccc31)CCc1ccc(O)cc1-2,0.7,–
